One assay deals with Candida parapsilosis. The assay can be described thus: In vitro minimum inhibitory concentration (MIC) against isolates of Candida parapsilosis in Sabouraud's dextrose broth. The class given is functional. The settings on record: Lodderomyces parapsilosis. In outline:
(§1)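 Tube broth dilution in Sabouraud's dextrose broth, pH 6.5. Compounds were dissolved in Me₂SO and serially diluted in medium, then incubated at 30 °C. Growth control was read at 48 h for Candida albicans and C. parapsilosis, 72 h for Aspergillus fumigatus, and 7 days for Sporothrix schenckii and the dermatophytes. MIC is the lowest concentration with no macroscopic growth.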

For a further assay, the system named is Microsporum canis. The assay is described as follows: In vitro minimum inhibitory concentration (MIC) against isolates of Microsporum canis in Sabouraud's dextrose broth. It counts as functional. The procedure, abridged: as §1
A further assay concerns Epidermophyton floccosum. The assay can be described thus: In vitro minimum inhibitory concentration (MIC) against isolates of Epidermophyton floccosum in Sabouraud's dextrose broth. It counts as functional. In outline:
as §1

A further assay deals with Trichophyton benhamiae. The assay is described as follows: In vitro minimum inhibitory concentration (MIC) against isolates of Trichophyton mentagrophytes in Sabouraud's dextrose broth. It counts as functional, Arthroderma benhamiae. In outline: as §1
The next assay has as its system Sporothrix schenckii. The assay can be described thus: In vitro minimum inhibitory concentration (MIC) against isolates of Sporothrix schenck ii in Sabouraud's dextrose broth. The class given is functional. The procedure, abridged: as §1
The test system of assay [1] is Cavia porcellus. The assay can be described thus: Compound was evaluated in vivo for the activity (% mycological cure) by topical treatment of guinea pig dermatophytosis caused by Trichophyton mentagrophytes (0.125% of compound). The class given is functional. The procedure, abridged:
(§2)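 Infection model: 8–10 guinea pigs per dose level, lumbar backs shorn, 10^6 cfu T. mentagrophytes in 0.1 mL Sabouraud 2% dextrose broth applied over a 3.5 cm diameter area. Starting 48 h post-inoculation, 0.4 mL compound solution in PEG 400/ethanol 75/25 (v/v) was spread on the lesion once daily for 7 days. Read-out on day 3 after the last treatment: hair cultures checked microscopically for growth at hair roots.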

Assay [2] relates to Cavia porcellus. The assay can be described thus: Compound was evaluated in vivo for the activity (% mycological cure) by oral treatment of guinea pig dermatophytosis caused by Trichophyton mentagrophytes. Dose = 150 mg/kg/day. The class given is functional. The procedure, abridged:
(§3)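 Guinea pigs, 8–10 per dose, with shorn lumbar backs were inoculated over a 3.5 cm circle with 0.1 mL Sabouraud 2% dextrose broth carrying 10^6 cfu T. mentagrophytes. Compound in miglyol 812 was given as 0.5 mL by stomach tube once daily for 9 days from the inoculation day. One day after the last dose, hairs from lesions were cultured and hair-root regions examined microscopically for fungal growth.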

The subject of assay [3] is Cavia porcellus. The assay can be described thus: Compound was evaluated in vivo for the activity (% mycological cure) by topical treatment of guinea pig dermatophytosis caused by Trichophyton mentagrophytes (0.5% of compound). The class given is functional. In outline: as §2
The test system of the next assay is Candida albicans. The assay can be described thus: In vitro minimum inhibitory concentration (MIC) against isolates of Candida albicans in Sabouraud's dextrose broth. The class given is functional. In outline:
as §1

In the next assay the test system is Aspergillus fumigatus. The assay is described as follows: In vitro minimum inhibitory concentration (MIC) against isolates of Aspergillus fumigatus in Sabouraud's dextrose broth. The class given is functional. In outline: as §1
The subject of assay [4] is Cavia porcellus. The assay is described as follows: Compound was evaluated in vivo for the activity (% mycological cure) by oral treatment of guinea pig dermatophytosis caused by Trichophyton mentagrophytes. Dose =5 mg/kg/day. It counts as functional. In outline: as §3
In assay [5] the test system is Cavia porcellus. The assay can be described thus: Compound was evaluated in vivo for the activity (% mycological cure) by oral treatment of guinea pig dermatophytosis caused by Trichophyton mentagrophytes. Dose = 10 mg/kg/day. The class given is functional. In outline:
as §3

In assay [6] the test system is Cavia porcellus. The assay can be described thus: Compound was evaluated in vivo for the activity (% mycological cure) by oral treatment of guinea pig dermatophytosis caused by Trichophyton mentagrophytes. Dose = 75 mg/kg/day. It counts as functional. In outline: as §3
Assay [7] has as its system Cavia porcellus. The assay is described as follows: Compound was evaluated in vivo for the activity (% mycological cure) by oral treatment of guinea pig dermatophytosis caused by Trichophyton mentagrophytes. Dose = 5 mg/kg/day. It counts as functional. The procedure, abridged:
as §3

Assay [8] concerns Cavia porcellus. The assay can be described thus: Compound was evaluated in vivo for the activity (% mycological cure) by oral treatment of guinea pig dermatophytosis caused by Trichophyton mentagrophytes. Dose = 37.5 mg/kg/day. It counts as functional. The procedure, abridged: as §3

≈ marks a conversion by molar mass, not a printed value. A value given as a limit tells only on which side of the number the result lay.

On to `CCCCC#CC#CCN(C)Cc1cccc2ccccc12`, for which the MIC was 100 µg/mL (≈ 346 µM) in the assay on Candida parapsilosis; 0.8 µg/mL (≈ 2.76 µM) in the assay with Microsporum canis; 3.1 µg/mL (≈ 10.7 µM) with Epidermophyton floccosum; 0.2 µg/mL (≈ 0.691 µM) in the assay with Trichophyton benhamiae; 100 µg/mL (≈ 346 µM) in the assay on Sporothrix schenckii.

With `CCCC/C=C/C=C/CN(C)Cc1cccc2ccccc12`, the Activity is 40% in the assay with Cavia porcellus [1], 43% with Cavia porcellus [2] and 69% in the assay on Cavia porcellus [3]. Further, the MIC in the assay on Candida parapsilosis was 1.6 µg/mL (≈ 5.45 µM); with Microsporum canis, 0.1 µg/mL (≈ 0.341 µM); with Epidermophyton floccosum, 0.2 µg/mL (≈ 0.682 µM); in the assay with Trichophyton benhamiae, 0.05 µg/mL (≈ 0.17 µM); with Sporothrix schenckii it was 3.1 µg/mL (≈ 10.6 µM).

`CCC(C)C#C/C=C/CN(C)Cc1cccc2ccccc12` (configuration not stated): the MIC in the assay on Candida parapsilosis is 0.4 µg/mL (≈ 1.37 µM); against Candida albicans it was 100 µg/mL (≈ 343 µM); against Microsporum canis it was 0.006 µg/mL (≈ 0.0206 µM); in the assay with Epidermophyton floccosum it was 0.006 µg/mL (≈ 0.0206 µM); in the assay with Aspergillus fumigatus, 100 µg/mL (≈ 343 µM); against Trichophyton benhamiae, 0.01 µg/mL (≈ 0.0343 µM). The same compound had an MIC in the assay on Sporothrix schenckii of 0.8 µg/mL (≈ 2.75 µM). In addition, the Activity is 23% in the assay on Cavia porcellus [4] and 75% in the assay with Cavia porcellus [5].

As for `CCCCC#C/C=C\CN(C)Cc1cccc2ccccc12`, the MIC in the assay with Candida parapsilosis is 100 µg/mL (≈ 343 µM); against Microsporum canis, 0.2 µg/mL (≈ 0.686 µM); in the assay on Epidermophyton floccosum, 100 µg/mL (≈ 343 µM); in the assay with Trichophyton benhamiae, 0.2 µg/mL (≈ 0.686 µM); with Sporothrix schenckii, 50 µg/mL (≈ 172 µM).

On to `CCCC/C=C/C#CCN(C)Cc1cccc2ccccc12`, for which the MIC in the assay with Candida parapsilosis is over 100 µg/mL; in the assay on Microsporum canis it was 0.2 µg/mL (≈ 0.686 µM); in the assay on Epidermophyton floccosum, 1.6 µg/mL (≈ 5.49 µM); against Trichophyton benhamiae, 0.2 µg/mL (≈ 0.686 µM); in the assay with Sporothrix schenckii, over 100 µg/mL.

Turning to `CCCCC#C/C=C/CN(C)Cc1cccc2ccccc12`, the Activity in the assay on Cavia porcellus [1] came to 83%; in the assay with Cavia porcellus [2] it was 100%; with Cavia porcellus [6], 100%; in the assay with Cavia porcellus [7], 0%; in the assay on Cavia porcellus [8], 83%; with Cavia porcellus [3], 100%. The Activity with Cavia porcellus [5] worked out at 15%. Besides, the MIC with Candida parapsilosis turned out to be 0.4 µg/mL (≈ 1.37 µM); with Candida albicans it was 100 µg/mL (≈ 343 µM); against Microsporum canis, 0.01 µg/mL (≈ 0.0343 µM); against Epidermophyton floccosum, 0.01 µg/mL (≈ 0.0343 µM); with Aspergillus fumigatus, 100 µg/mL (≈ 343 µM); against Trichophyton benhamiae, 0.01 µg/mL (≈ 0.0343 µM). For the same compound, in the assay on Sporothrix schenckii, the MIC amounted to 1.6 µg/mL (≈ 5.49 µM).

In the case of `CN(C/C=C/c1ccccc1)Cc1cccc2ccccc12` [NAFTIFINE], the Activity is 35% in the assay with Cavia porcellus [1] and 65% in the assay on Cavia porcellus [3]. Moreover, the MIC is 1.6 µg/mL (≈ 5.57 µM) against Candida parapsilosis; 0.1 µg/mL (≈ 0.348 µM) against Microsporum canis; 0.2 µg/mL (≈ 0.696 µM) against Epidermophyton floccosum; 0.05 µg/mL (≈ 0.174 µM) against Trichophyton benhamiae; 1.6 µg/mL (≈ 5.57 µM) against Sporothrix schenckii.

`CN(C/C=C/C#CC(C)(C)C)Cc1cccc2ccccc12` [TERBINAFINE]: the MIC in the assay on Candida parapsilosis is 0.4 µg/mL (≈ 1.37 µM); in the assay with Candida albicans, 25 µg/mL (≈ 85.8 µM); with Microsporum canis it was 0.006 µg/mL (≈ 0.0206 µM); against Epidermophyton floccosum, 0.006 µg/mL (≈ 0.0206 µM); in the assay on Aspergillus fumigatus it was 0.8 µg/mL (≈ 2.75 µM); against Trichophyton benhamiae it was 0.006 µg/mL (≈ 0.0206 µM). This compound showed an MIC against Sporothrix schenckii of 0.4 µg/mL (≈ 1.37 µM). Further, the Activity in the assay on Cavia porcellus [7] turned out to be 98%; in the assay on Cavia porcellus [5] it was 100%.

For the origin of these results see ChEMBL document CHEMBL1122525, “Synthesis and antifungal activity of (E)-N-(6,6-dimethyl-2-hepten-4-ynyl)-N-methyl-1-naphtha lenemethanamine (SF 86-327) and related allylamine derivatives with enhanced oral activity” (1984).
